Experimental data published in ChEMBL document CHEMBL1156483, “A directed approach for engineering conditional protein stability using biologically silent small molecules” (J Biol Chem, 2007).
pEC50, pKd: −log10 of the molar value. The source made the active and inactive calls. No cut-off for these calls is given here.

Experiments:
NIH3T3 [1] = assay: (§1) Stability of FKBP12 V2A mutant-YFP fusion protein expressed in NIH3T3 cells after 24 hrs by flow cytometry; type: cell-based
How it was run: (§2)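 Retrovirally transduced NIH3T3 cells stably expressing V2A-YFP, plated at 1 × 10^5 cells/well and dosed with 3-fold dilutions (10 µM to 1 nM, or 10 µM to 300 nM) for 24 h. Cells trypsinized, resuspended in PBS, YFP read by flow cytometry (10,000 events). Average MFI ±SEM relative to F36V protein; EC50 from dose curve.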

[2] = Displacement of fluorescein-SLF from FKBP12 F36V mutant by fluorescence polarization assay
NIH3T3 [3] = assay: Prevention of proteasome mediated degradation of FKBP12-YFP fusion protein expressed in mouse NIH3T3 cells at 10 uM
NIH3T3 [4] = assay: Stability of FKBP12 V2A mutant-C terminus of YFP fusion protein expressed in NIH3T3 cells assessed as mean fluorescence intensity at 1 uM after 24 hrs by flow cytometry; type: cell-based
How it was run: (§3)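 FKBP mutants (all carrying F36V) fused to the N- or C-terminus of YFP and stably transduced into NIH3T3 cells by MMLV retrovirus (clonally mixed populations). Cells split, mock-treated or given 1 µM for 24 h. YFP read by flow cytometry, 10,000 events. MFI normalized to parent F36V-YFP cells given 1 µM; mean of three experiments ±SEM.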

NIH3T3 [5] = assay: Stability of FKBP12 V4A mutant-N terminus of YFP fusion protein expressed in NIH3T3 cells assessed as mean fluorescence intensity at 1 uM after 24 hrs by flow cytometry relative to FKBP12 F36V mutant; type: cell-based; how it was run: as §3
NIH3T3 [6] = assay: Stability of FKBP12 F36V mutant-C terminus of YFP fusion protein expressed in NIH3T3 cells assessed as mean fluorescence intensity at 1 uM after 24 hrs by flow cytometry; type: cell-based; how it was run: as §3
NIH3T3 [7] = assay: Stability of FKBP12 L106A mutant-C terminus of YFP fusion protein expressed in NIH3T3 cells assessed as mean fluorescence intensity at 1 uM after 24 hrs by flow cytometry; type: cell-based; how it was run: as §3
NIH3T3 [8] = assay: Stability of FKBP12 17V mutant-N terminus of YFP fusion protein expressed in NIH3T3 cells assessed as mean fluorescence intensity at 1 uM after 24 hrs by flow cytometry relative to FKBP12 F36V mutant; type: cell-based; how it was run: as §3
[9] = Displacement of fluorescein-SLF from FKBP12 F36V mutant-GST fusion protein by fluorescence polarization assay
NIH3T3 [10] = assay: Effect on Ptpn1 mRNA level in mouse NIH3T3 cells at 10 nM after 24 hrs by microarray analysis relative to control; type: functional
How it was run: (§4)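 NIH3T3 cells, in triplicate, mock-treated or treated with 10 nM, 100 nM or 1 µM for 24 h. Total RNA hybridized to MEEBO oligonucleotide arrays. Differentially expressed genes identified by unpaired two-class SAM against mock-treated samples, FDR ≤27.5%. Fold change reported.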

NIH3T3 [11] = assay: Stability of FKBP12 V2A mutant-firefly luciferase fusion protein expressed in NIH3T3 cells assessed as rescue of luminescence at 1 or 10 uM after 24 hrs by dual luciferase reporter assay; type: cell-based
[12] = Displacement of fluorescein-SLF from FKBP12 L50A mutant-GST fusion protein by fluorescence polarization assay
NIH3T3 [13] = assay: Stability of FKBP12 V4A/17V mutant-N terminus of YFP fusion protein expressed in NIH3T3 cells assessed as mean fluorescence intensity at 1 uM after 24 hrs by flow cytometry relative to FKBP12 F36V mutant; type: cell-based; how it was run: as §3
NIH3T3 [14] = assay: Stability of FKBP12 L50A mutant-N terminus of YFP fusion protein expressed in NIH3T3 cells assessed as mean fluorescence intensity at 1 uM after 24 hrs by flow cytometry; type: cell-based; how it was run: as §3
NIH3T3 [15] = assay: Effect on Tcfe3 mRNA level in mouse NIH3T3 cells at 1 uM after 24 hrs by microarray analysis relative to control; type: functional; how it was run: as §4
[16] = Displacement of fluorescein-SLF from FKBP12 V2A mutant-GST fusion protein by fluorescence polarization assay
NIH3T3 [17] = assay: Stability of FKBP12 F36V mutant-N terminus of YFP fusion protein expressed in NIH3T3 cells assessed as mean fluorescence intensity at 1 uM after 24 hrs by flow cytometry; type: cell-based; how it was run: as §3
NIH3T3 [18] = assay: Stability of FKBP12 V2A/V4A mutant-N terminus of YFP fusion protein expressed in NIH3T3 cells assessed as mean fluorescence intensity at 1 uM after 24 hrs by flow cytometry relative to FKBP12 F36V mutant; type: cell-based; how it was run: as §3
[19] = Displacement of fluorescein-SLF from FKBP12 L106A mutant-GST fusion protein by fluorescence polarization assay
[20] = as §1; type: cell-based; how it was run: as §2
NIH3T3 [21] = assay: Stability of FKBP12 L50A mutant-C terminus of YFP fusion protein expressed in NIH3T3 cells assessed as mean fluorescence intensity at 1 uM after 24 hrs by flow cytometry; type: cell-based; how it was run: as §3
NIH3T3 [22] = assay: Effect on MtCrVgp3 mRNA level in mouse NIH3T3 cells at 10 nM after 24 hrs by microarray analysis relative to control; type: functional; conditions: in the assay text read “at 1 uM” for “at 10 nM”; how it was run: as §4
NIH3T3 [23] = assay: Effect on Npas4 mRNA level in mouse NIH3T3 cells at 10 nM after 24 hrs by microarray analysis relative to control; type: functional; how it was run: as §4
NIH3T3 [24] = assay: Effect on A430110N23 mRNA level in mouse NIH3T3 cells at 10 nM after 24 hrs by microarray analysis relative to control; type: functional; how it was run: as §4
NIH3T3 [25] = assay: Effect on Epb4.1l2 mRNA level in mouse NIH3T3 cells at 1 uM after 24 hrs by microarray analysis relative to control; type: functional; how it was run: as §4
NIH3T3 [26] = assay: Stability of FKBP12 V2A/V4A/17V mutant-N terminus of YFP fusion protein expressed in NIH3T3 cells assessed as mean fluorescence intensity at 1 uM after 24 hrs by flow cytometry relative to FKBP12 F36V mutant; type: cell-based; how it was run: as §3
NIH3T3 [27] = assay: Stability of FKBP12 V2A mutant-N terminus of YFP fusion protein expressed in NIH3T3 cells assessed as mean fluorescence intensity at 1 uM after 24 hrs by flow cytometry relative to FKBP12 F36V mutant; type: cell-based; how it was run: as §3
NIH3T3 [28] = assay: Effect on Shkbp1 mRNA level in mouse NIH3T3 cells at 10 nM after 24 hrs by microarray analysis relative to control; type: functional; how it was run: as §4
NIH3T3 [29] = assay: Effect on Csnkle mRNA level in mouse NIH3T3 cells at 1 uM after 24 hrs by microarray analysis relative to control; type: functional; how it was run: as §4
NIH3T3 [30] = assay: Effect on 4930422M22Rik mRNA level in mouse NIH3T3 cells at 10 nM after 24 hrs by microarray analysis relative to control; type: functional; how it was run: as §4
NIH3T3 [31] = assay: Stability of FKBP12 V2A mutant-N terminus of YFP fusion protein expressed in NIH3T3 cells assessed as mean fluorescence intensity at 1 uM after 24 hrs by flow cytometry; type: cell-based; how it was run: as §3
NIH3T3 [32] = assay: Stability of FKBP12 V2A/17V mutant-N terminus of YFP fusion protein expressed in NIH3T3 cells assessed as mean fluorescence intensity at 1 uM after 24 hrs by flow cytometry relative to FKBP12 F36V mutant; type: cell-based; how it was run: as §3
NIH3T3 [33] = assay: Stability of FKBP12 L106A mutant-N terminus of YFP fusion protein expressed in NIH3T3 cells assessed as mean fluorescence intensity at 1 uM after 24 hrs by flow cytometry; type: cell-based; how it was run: as §3

## CC[C@H](C(=O)N1CCCC[C@H]1C(=O)O[C@H](CCc1ccc(OC)c(OC)c1)c1cccc(OCC(=O)O)c1)c1cc(OC)c(OC)c(OC)c1
NIH3T3 [1]
  Activity: Active
[2]
  pKd: 9.40

## CC[C@H](C(=O)N1CCCC[C@H]1C(=O)O[C@H](CCc1ccc(OC)c(OC)c1)c1cccc(OCC(=O)NCC(C)(C)N)c1)c1cc(OC)c(OC)c(OC)c1
NIH3T3 [1]
  Activity: Active
[2]
  pKd: 9.05

## CC[C@H](C(=O)N1CCCC[C@H]1C(=O)O[C@H](CCc1ccc(OC)c(OC)c1)c1cccc(OCC(=O)OCCn2ccnn2)c1)c1cc(OC)c(OC)c(OC)c1
NIH3T3 [1]
  Activity: Active
[2]
  pKd: 9.15

## CC(=O)N[C@@H](CSC(=O)[C@]1([C@@H](O)C(C)C)NC(=O)[C@H](C)[C@@H]1O)C(=O)O
NIH3T3 [3]
  Activity: Active

## CC[C@H](C(=O)N1CCCC[C@H]1C(=O)O[C@H](CCc1ccc(OC)c(OC)c1)c1cccc(OCCN2CCOCC2)c1)c1cc(OC)c(OC)c(OC)c1
NIH3T3 [4]
  Activity: inactive
NIH3T3 [5]
  Activity: Active
NIH3T3 [6]
  Activity: inactive
NIH3T3 [7]
  Activity: inactive
NIH3T3 [8]
  Activity: Active
[9]
  pKd: 8.70
NIH3T3 [10]
  fold change (FC): -1.7
NIH3T3 [11]
  Activity: Dose-dependent effect
[12]
  pKd: 8.52
NIH3T3 [13]
  Activity: Active
NIH3T3 [14]
  Stability: Stable
NIH3T3 [15]
  fold change (FC): 1.9
[16]
  pKd: 8.40
NIH3T3 [17]
  Stability: Stable
NIH3T3 [18]
  Activity: Active
[19]
  pKd: 8.70
[20]
  pEC50: 7.22
NIH3T3 [21]
  Activity: inactive
NIH3T3 [22]
  fold change (FC): -11.3
[2]
  pKd: 9.40
NIH3T3 [23]
  fold change (FC): -1.7
NIH3T3 [24]
  fold change (FC): -2.1
NIH3T3 [25]
  fold change (FC): 2.2
NIH3T3 [26]
  Activity: Active
NIH3T3 [27]
  Activity: Active
NIH3T3 [28]
  fold change (FC): -2.3
NIH3T3 [29]
  fold change (FC): 2.7
NIH3T3 [30]
  fold change (FC): -2.2
NIH3T3 [31]
  Stability: Stable
NIH3T3 [32]
  Activity: Active
NIH3T3 [33]
  Stability: Stable
